Screening data: PubChem BioAssay, Broad Institute
CaV13 FRET inh: Disruptors of the CACNA1D IQ motif to Ca2+-dependent inactivation inhibitor domain association, primary screening, Förster resonance energy transfer in intact living … | HEK cells, CFP/YFP FRET ICDI-IQ, plate reader, 10 min; percent FRET-ratio fall versus neutral wells | inhibition, % at 12.3 µM | hit rate 0.098% among 340,000;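 active = mean replicate inhibition of at least 30% and at least 1% of replicates passing that level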;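 also: 0% = median of the neutral control wells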
CAL PDZ FP-1: untagged CAL PDZ binding inhibitors, primary screen, biochemical, fluorescence polarization, HTS; hit rate 0.92% among 300,000; inhibition, % at 24.9 µM; purified CAL PDZ, TMR-peptide fluorescence polarization, 1 h; Golgi-associated PDZ and coiled-coil motif-containing protein (Homo sapiens), Q9HD26;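 active = mean inhibition of at least 30% with at least half of replicates also reaching 30%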;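 also: 0% = DMSO neutral control and 100% = excess unlabeled competitor peptide PRC23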
ARNT TACC3 PPI: disruptors of ARNT/TACC3 protein interaction, primary screen, biochemical, AlphaScreen, single concentration; Transforming acidic coiled-coil-containing protein 3 (Homo sapiens), Q9Y6A5; AlphaScreen His-ARNT PAS-B/GST-TACC3 binding, luminescence; TACC3 fragment carries E629A point mutation; inhibition, % at 9.99 µM; hit rate 0.66% among 390,000;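 active = mean inhibition of replicates at least 50% and at least half of replicates each reaching 50%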;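 also: 0% = complete ARNT plus TACC3 wells and 100% = ARNT alone without TACC3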
CAL PDZ FP-2: CAL PDZ peptide-binding inhibitors, primary screen, biochemical, fluorescence polarization, Cer-tagged CAL PDZ, HTS; inhibition, % at 20 µM; purified CAL PDZ, TMR-peptide fluorescence polarization, 1 h; hit rate 0.02% among 330,000; AID 504414, 2011;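 active = highest replicate inhibition of at least 40%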;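 also: plate controls were DMSO neutral control wells for no effect and unlabeled competitor peptide control wells for full effect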
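material = purified tagged CAL PDZ domain construct (CerCALP) | buffer or medium = sodium phosphate/NaCl buffer pH 7.4 with TCEP, IgG, Thesit | reagent = TMR-labelled reporter peptide T*-PRC34 bound in PDZ groove | incubation = 1 h room-temperature incubation prior to read | measured by = fluorescence polarization (mP) | evaluation = percent inhibition from loss of millipolarization | control set = unlabelled peptide and DMSO controls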
ARNT Alpha ctr-1: AlphaScreen signal interference compounds, dose response, artefact control for ARNT-TACC3 interaction inhibitor project, biochemical, luminescence, cherry-pick | AC50, µM (doses to about 68 µM), for the others: at the highest dose activity change, negative = signal decrease | His-ARNT PASB-GST AlphaScreen artifact counter-screen | hit rate 50% among 1,200 | AID 651705, 2012 | shares compounds with ARNT TACC3 PPI;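 active = every separate test run was called active for a drop in luminescence, with AC50 within twice the top valid dose, actives reach about 71 µM in these data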
ARNT Alpha ctr-2: AlphaScreen signal interference by compounds, dose response, artefact control for ARNT/TACC3 disruptor project, biochemical, dual-tagged ARNT, dry powder. shares compounds with ARNT TACC3 PPI. hit rate 70% among 45. Dual-tagged His-ARNT PASB-GST AlphaScreen artifact counter-screen. AC50, µM;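 active = luminescence drop, with half-maximal potency fitted within twice the sample's top valid dose, cut at about 70 µM in these data; inactive = the rest, including signal moving the wrong way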
Numbers without * were called inactive; i = inactive; · = no result given; + = active, no number; [ ] = remark or other dose. An excerpt weighted towards active compounds, which were near 1.2% of everything screened.

SMILES	CaV13 FRET inh	CAL PDZ FP-1	ARNT TACC3 PPI	CAL PDZ FP-2	ARNT Alpha ctr-1	others
Cc1ccc(CNc2nc(-c3ccccn3)nnc2-c2ccccc2)cc1	·	·	·	·	1.46µM*
COc1ccc(NC(=O)N(C)C[C@H]2OCCCC[C@H](C)Oc3ccc(NS(C)(=O)=O)cc3C(=O)N([C@@H](C)CO)C[C@@H]2C)cc1	·	·	9.8	·	·
CCc1cc(C(=O)Nc2nc(-c3ccccn3)cs2)sc1C	-18.3	1.8	65.3*	0.7	·
CN(C[C@H]1N[C@@H](CO)[C@H]1c1ccc(C2=CCCCC2)cc1)S(C)(=O)=O	·	·	12.5	·	·
C=CCNc1nc(-c2ccccn2)nnc1-c1ccccc1	-2.0	-1.9	103.8*	-1.5	1.34µM*
C[C@H](CO)N1C[C@H](C)[C@H](CN(C)S(=O)(=O)c2ccc(F)cc2)Oc2ccc(NS(=O)(=O)c3cccs3)cc2C1=O	·	·	-10.5	·	·
Cc1ccc(C(=O)Nc2nc(-c3ccccc3)cs2)o1	·	·	·	·	·	ARNT Alpha ctr-2=i
COc1ccc(S(=O)(=O)Nc2cc(SCC(=O)O)c(O)c3ccccc23)cc1	-10.1	22.2	61.1*	28.1	·
Cc1ccc(C(=O)Nc2nc(-c3ccccn3)cs2)o1	-2.7	-5.8	60.5*	-1.0	22.8µM*	ARNT Alpha ctr-2=9.86*
COC(=O)c1ccc(NC(=O)CSc2ccc(-c3ccccn3)nn2)cc1	·	-4.7	59.7*	-1.3	-37.3%
O=C(N[C@@H]1CC[C@H](CCn2cc(-c3ccccn3)nn2)O[C@H]1CO)c1ccccc1	·	·	76.1*	·	60.1µM*
O=C(CSc1ccc(-c2ccccn2)nn1)N1CCCc2ccccc21	8.4	3.5	59.3*	-2.1	29.6µM*
O=C(CCCCn1c(=O)[nH]c2ccccc2c1=O)NCCc1c[nH]c2ccccc12	-8.0	·	8.9	-0.1	·
C[C@@H]1CN([C@@H](C)CO)C(=O)c2cc(NC(=O)Cc3ccccc3)ccc2O[C@@H](C)CCCCO[C@H]1CN(C)C	·	·	21.7	·	·
O=C(CN1CCOCC1)NCC[C@@H]1CC[C@H](NS(=O)(=O)c2ccc(F)cc2)[C@@H](CO)O1	·	·	-3.8	·	·
c1ccc(-c2ccc(CNc3nc(-c4ccccn4)nnc3-c3ccccc3)cc2)cc1	·	·	·	·	3.35µM*
O=C(N[C@@H]1CC[C@H](CCn2cc(-c3ccccn3)nn2)O[C@H]1CO)c1cccnc1	·	·	83.8*	·	44.2µM*
CCc1ccc(NC2=CC(=O)CC(c3ccco3)C2)cc1 (stereo not drawn)	-3.5	49.5*	1.7	-1.3	·
O=C(COc1ccc([N+](=O)[O-])cc1)Nc1nc(-c2ccccn2)cs1	-6.5	-2.1	62.8*	-2.9	47.7µM*
Cc1ccc(/C(N)=N/OC(=O)N2c3ccccc3Sc3ccccc32)cc1	-5.2	80.8*	-1.7	-2.6	·
Cc1ccccc1NC(=O)CSc1ccc(-c2ccccn2)nn1	-3.7	-0.6	61.1*	-3.0	35.1µM*
COCCCNC(=S)N/N=C/c1ccc(O)cc1	-4.9	-4.2	·	0.7	·
C[C@H](CO)N1C[C@H](C)[C@@H](CN(C)C(=O)CN2CCOCC2)Oc2ncc(C3=CCCC3)cc2C1=O	·	·	13.7	·	·
C[C@H](CO)N1C[C@H](C)[C@H](CN(C)Cc2ccc3c(c2)OCO3)Oc2ccc(NC(=O)NC3CCCCC3)cc2C1=O	·	·	-0.3	·	·
CCCNC(=O)N1C[C@@H](C)[C@@H](OC)CN(C)C(=O)c2cc(NC(=O)CC)ccc2OC[C@H]1C	·	·	-16.5	·	·
SMILES	CaV13 FRET inh	CAL PDZ FP-1	ARNT TACC3 PPI	CAL PDZ FP-2	ARNT Alpha ctr-1	others
CC(=O)Nc1cccc(C(=O)O)n1	1.4	-0.4	59.3*	-1.5	-20.3%
C[C@@H]1CN([C@H](C)CO)C(=O)c2cc(C#CCN(C)C)cnc2O[C@H]1CN(C)C(=O)Cc1cccnc1	·	·	-3.1	·	·
Cc1cc(F)ccc1NS(=O)(=O)c1cccc2nsnc12	-12.2	-2.0	+	-6.2	-3.2%
O=C(N[C@H]1CC[C@H](CCn2cc(-c3ccccn3)nn2)O[C@H]1CO)c1ccccc1	·	·	54.0*	·	-10.3%[38 µM]
CCC(C)(C(=O)NC1CCCCC1)N(C(=O)c1ccccn1)c1ccccc1 (stereo not drawn)	-5.0	·	-3.9	0.5	·
CC(Cl)C(=O)N1c2ccccc2CCc2ccccc21 (stereo not drawn)	-2.1	-3.7	-8.5	-0.2	·
COc1ccc(CNc2nc(-c3ccccn3)nnc2-c2ccccc2)cc1	·	·	·	·	1.71µM*
CNC(=O)C[C@H]1CC[C@@H]2[C@H](COc3ccc(NS(=O)(=O)c4ccccc4C)cc3C(=O)N2C)O1	·	·	4.6	·	·
C[C@@H](NC(=O)[C@H]1[C@H](CO)[C@H]2Cn3c(cccc3=O)[C@@H]1N2Cc1ccncc1)c1ccccc1	·	·	1.6	·	·
CC(=O)Nc1ccc(C(=O)Nc2nc(-c3ccccn3)cs2)cc1	-4.8	·	·	-2.1	·
Cc1noc(C)c1S(=O)(=O)Nc1ccc2c(c1)C(=O)N([C@@H](C)CO)C[C@@H](C)[C@@H](CN(C)C(=O)NC(C)C)OCCCC[C@@H](C)O2	·	·	-5.7	·	·
O=C(CSc1ccc(-c2ccccn2)nn1)Nc1nccs1	-2.3	-4.5	60.7*	-1.9	60.3µM*	ARNT Alpha ctr-2=4.66*
O=C(NCCc1ccc(Cl)cc1)c1ccc(CNc2c(N3CCOCC3)c(=O)c2=O)cc1	-5.5	-0.4	-1.5	-3.3	·
C[C@H](CO)N1C[C@H](C)[C@@H](CN(C)Cc2ccccc2)Oc2ccc(NC(=O)C3CCCCC3)cc2CC1=O	·	·	-8.3	·	·
O=C(CC1Nc2ccccc2NC1=O)NC1CCCCC1 (stereo not drawn)	-9.4	0.0	-5.0	-0.5	·
C[C@H](CO)N1C[C@H](C)[C@@H](CN(C)Cc2ccc3c(c2)OCO3)OCCCC[C@H](C)Oc2ccc(NC(=O)c3ccncc3)cc2C1=O	·	·	-13.4	·	·
O=C(NCC1CCCO1)c1onc(CSc2ccc(F)cc2)c1C(=O)O (stereo not drawn)	-11.2	-0.9	23.6*	-0.5	-3.7%
O=C(CSc1nnc(-c2ccccn2)o1)Nc1ccccc1Cl	-3.3	-0.4	75.3*	-2.1	-27.1%
Oc1ccccc1-c1nc(NCc2cccnc2)c2ccccc2n1	-12.7	-0.7	-0.3	0.6	·
O=C(Nc1nc(-c2ccccn2)cs1)c1ccc([N+](=O)[O-])o1	-4.0	-2.7	61.4*	0.6	17.2µM*
